Type in all cases: functional
Assay [1] has as its system Haemophilus influenzae. Briefly: Antibacterial activity against Haemophilus influenzae type b ATCC 49247 incubated for 24 hrs by M7-A9 microdilution method. As to conditions: type b ATCC 49247, 24 h. The gist of the method:
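CLSI M7-A9 broth microdilution against H. influenzae ATCC 49247. Compounds held as 2 mg/mL DMSO stocks, diluted 2-fold in Mueller–Hinton broth across 50 to 0.1 μg/mL. Wells received inoculum standardized to 0.5 McFarland and were run in triplicate. After 24 h at 37 °C, MIC taken as the lowest concentration preventing visible turbidity. Ciprofloxacin served as positive control.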
(In general: In broth dilution the organism is exposed to a series of concentrations in liquid medium.)

Assay [2] deals with Haemophilus influenzae. Briefly: Bactericidal activity against Haemophilus influenzae type b ATCC 49247 incubated for 24 hrs followed by transferring to freshly prepared broth medium and measured after 24 hrs by M7-A9 microdilution method. Particulars: type b ATCC 49247, 24 h.
The subject of assay [3] is Haemophilus influenzae. The experiment in a line: Ratio of MBC to MIC for Haemophilus influenzae type b ATCC 49247 by M7-A9 microdilution method.

Converted amounts (≈) assume the structure as drawn.

Turning to `C/C=C1/COC(=O)[C@H]2C(=O)N3CCc4c([nH]c5ccccc45)[C@@H]3C[C@@H]12`, in the assay on Haemophilus influenzae [1], the MIC worked out at 4.7 µg/mL (≈ 14 µM). Besides, the MBC with Haemophilus influenzae [2] was 12.5 µg/mL (≈ 37.2 µM). The Ratio in the assay with Haemophilus influenzae [3] turned out to be 2.7.
For the molecule `CC1(C)CC[C@]2(C(=O)O)CC[C@]3(C)C(=CC[C@@H]4[C@@]5(C)CC[C@H](O)[C@@](C)(CO)[C@@H]5[C@H](O)C[C@]43C)[C@@H]2C1`, the MIC with Haemophilus influenzae [1] was 18.8 µg/mL (≈ 38.5 µM). In the assay with Haemophilus influenzae [2], this molecule yielded an MBC of 50 µg/mL (≈ 102 µM). Moreover, in the assay with Haemophilus influenzae [3], the Ratio is listed as 2.7.
Consider `C[C@@H]1CC[C@]2(C(=O)O)CC[C@]3(C)C(=CC[C@@H]4[C@@]5(C)CC[C@H](O)C(C)(C)[C@@H]5CC[C@]43C)[C@@H]2[C@]1(C)O` [POMOLIC ACID], for which, in the assay on Haemophilus influenzae [1], the MIC was 18.8 µg/mL (≈ 39.8 µM). The MBC in the assay on Haemophilus influenzae [2] was 50 µg/mL (≈ 106 µM). Besides, the Ratio in the assay with Haemophilus influenzae [3] turned out to be 2.7.
As to `CC1(C)CC[C@]2(C(=O)O)CC[C@]3(C)C(=CC[C@@H]4[C@@]5(C)CC[C@H](O)[C@@](C)(CO)[C@@H]5[C@H](O)C[C@]43C)[C@@H]2[C@@H]1O`, the MIC with Haemophilus influenzae [1] turned out to be 18.8 µg/mL (≈ 37.2 µM). This molecule also yielded an MBC in the assay with Haemophilus influenzae [2] of 50 µg/mL (≈ 99.1 µM). Besides, in the assay with Haemophilus influenzae [3], the Ratio is reported as 2.7.
In the assay on Haemophilus influenzae [1], `C[C@H]1OC=C2C(=O)N3CCc4c([nH]c5ccccc45)[C@@H]3C[C@H]2[C@@H]1C=O` gave an MIC of 3.1 µg/mL (≈ 9.22 µM). Moreover, the MBC in the assay on Haemophilus influenzae [2] was 12.5 µg/mL (≈ 37.2 µM). In the assay with Haemophilus influenzae [3], the Ratio is given as 4.
As to `C[C@H]1[C@H](C)CC[C@]2(C(=O)O)CC[C@]3(C(=O)O)C(=CC[C@@H]4[C@@]5(C)CC[C@H](O)C(C)(C)[C@@H]5CC[C@]43C)[C@H]12`, the MIC in the assay on Haemophilus influenzae [1] stood at 25 µg/mL (≈ 51.4 µM). In the assay with Haemophilus influenzae [2], this molecule displayed an MBC of over 50 µg/mL. Moreover, the Ratio in the assay on Haemophilus influenzae [3] is reported as over 2.
`C[C@@H]1CC[C@]2(C(=O)O)CC[C@]3(C)C(=CC[C@@H]4[C@@]5(C)CC[C@@H]6OC([C@H]7[C@@H]8C[C@H]9c%10[nH]c%11ccccc%11c%10CCN9C(=O)C8=CO[C@@H]7C)OC[C@]6(CO)[C@@H]5CC[C@]43C)[C@@H]2[C@]1(C)O` (some centres undefined) returned an MIC in the assay on Haemophilus influenzae [1] of 25 µg/mL (≈ 30.4 µM). The molecule further displayed an MBC against Haemophilus influenzae [2] of 50 µg/mL (≈ 60.7 µM). In addition, the Ratio in the assay on Haemophilus influenzae [3] came to 2.
Taken in the same sequence, the figures for `CC(O)c1coc2c(=O)n3c(cc12)-c1[nH]c2ccccc2c1CC3` (centres undefined) were 25 µg/mL (≈ 78 µM), 50 µg/mL (≈ 156 µM) and 2.
Turning to `C[C@H]1[C@H](C)CC[C@]2(C(=O)O)CC[C@]3(C(=O)O)C(=CC[C@@H]4[C@@]5(C)CCC(=O)C(C)(C)[C@@H]5CC[C@]43C)[C@H]12`, the MIC with Haemophilus influenzae [1] stood at 18.8 µg/mL (≈ 38.8 µM). This molecule showed an MBC in the assay on Haemophilus influenzae [2] of 50 µg/mL (≈ 103 µM). The Ratio with Haemophilus influenzae [3] is listed as 2.7.
`COC(OC)[C@H]1[C@@H]2C[C@H]3c4[nH]c5ccccc5c4CCN3C(=O)C2=CO[C@@H]1C`: the MIC against Haemophilus influenzae [1] was determined as 50 µg/mL (≈ 131 µM). The MBC in the assay on Haemophilus influenzae [2] was over 50 µg/mL. Besides, in the assay on Haemophilus influenzae [3], the Ratio is reported as over 1.
Turning to `C/C=C(/C=O)c1cc2n(c(=O)c1O)CCc1c-2[nH]c2ccccc12`, the MIC with Haemophilus influenzae [1] turned out to be 50 µg/mL (≈ 156 µM). In addition, in the assay on Haemophilus influenzae [2], the MBC was over 50 µg/mL. Moreover, in the assay on Haemophilus influenzae [3], the Ratio is on record as over 1.
The molecule `O=C(O)c1cn(C2CC2)c2cc(N3CCNCC3)c(F)cc2c1=O` [CIPROFLOXACIN] registered an MIC in the assay with Haemophilus influenzae [1] of 1.6 µg/mL (≈ 4.83 µM). In the assay on Haemophilus influenzae [2], this molecule showed an MBC of 1.6 µg/mL (≈ 4.83 µM). For the same molecule, the Ratio in the assay on Haemophilus influenzae [3] is given as 1.
In the case of `C/C=C1/CO[C@H](O)[C@H]2C(=O)N3CCc4c([nH]c5ccccc45)[C@@H]3C[C@@H]12`, the MIC in the assay on Haemophilus influenzae [1] was determined as 4.7 µg/mL (≈ 13.9 µM). This molecule came in with an MBC against Haemophilus influenzae [2] of 12.5 µg/mL (≈ 36.9 µM). In addition, the Ratio in the assay with Haemophilus influenzae [3] is listed as 2.7.

The record behind these values is ChEMBL document CHEMBL4414555, “Constituents from Nauclea latifolia with Anti-Haemophilus influenzae Type b Inhibitory Activities” (2019).
